Source: PubChem (Johns Hopkins Ion Channel Center)
MrgX1 allo act: positive allosteric modulators of MrgX1, primary screen, HEK293 cells, Fluo-4 calcium flux | Mas-related G-protein coupled receptor member X1 (Homo sapiens), Q96LB2 | FDSS; active compounds read high | B-score at 10 µM | actives 0.63% (n = 310,000) | AID 588675, 2011;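 active = plate-corrected calcium response at least 3 library SD above typical, normal starting fluorescence, not activating the receptor alone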;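 note: compound read alongside a low EC10 to EC30 dose of BAM8-22 agonist; peak minus trough fluorescence over baseline measured at the second addition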
Target sequence (Q96LB2 whole entry, looked up): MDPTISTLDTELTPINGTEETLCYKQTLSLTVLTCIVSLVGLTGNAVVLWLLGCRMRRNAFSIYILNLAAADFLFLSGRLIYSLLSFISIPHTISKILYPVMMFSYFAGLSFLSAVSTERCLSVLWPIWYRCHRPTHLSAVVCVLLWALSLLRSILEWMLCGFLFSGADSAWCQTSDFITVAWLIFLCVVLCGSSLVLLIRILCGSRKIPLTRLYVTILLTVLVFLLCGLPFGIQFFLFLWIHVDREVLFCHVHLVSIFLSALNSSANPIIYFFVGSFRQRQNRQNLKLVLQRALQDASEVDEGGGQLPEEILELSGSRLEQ
MrgX1 agonist: agonists of human MrgX1 receptor, primary screen, HEK293 cells, Fluo-4 calcium flux. Mas-related G-protein coupled receptor member X1 (Homo sapiens), Q96LB2. Fluo-4 calcium fluorescence, agonist mode; active compounds read high. B-score at 10 µM. actives 0.44% (n = 310,000);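 active = calcium response B-score plate-corrected fluorescence ratio at least 3 library SD, with starting fluorescence B-score inside 5 SD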
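Test system: Stable human MrgX1 HEK293 cell line | Schedule: Overnight plating before 1 h dye loading | Read-out basis: Baseline-normalised fluorescence change ratio, B-scored | Detection: Kinetic calcium dye fluorescence, Fluo-4 NW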
RGS4 pot: RGS4 potentiators or activators, primary screen, cell-based, HEK293 M3R inducible RGS4, calcium flux | carbachol calcium flux Fluo4; active compounds read low | B-score at 10 µM | actives 0.92% (n = 310,000);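 active = B-score of the integrated calcium signal more than 4 SD below the library mean, with starting fluorescence not abnormally high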;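 note: negative B-score means reduced calcium response which marks RGS4 activation or potentiation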
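Material: Inducible-RGS4 HEK293 cells carrying M3 receptor; also added: carbachol at ECmax as muscarinic agonist stimulus; incubation: compound preincubation 20 min at room temperature before agonist; signal: Fluo4-AM (2 µM) calcium-flux fluorescence, kinetic read; measure: integrated calcium ratio converted to B score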
MrgX1 antag: antagonists of human MrgX1 receptor, primary screen, HEK293 cells, Fluo-4 calcium flux; Mas-related G-protein coupled receptor member X1 (Homo sapiens), Q96LB2; BAM8-22 antagonism; active compounds read low; B-score at 10 µM; actives 1.3% (n = 310,000);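 active = calcium-response B-score plate-corrected more than 3 library SD below zero, starting fluorescence within 5 deviations, no agonist response on first addition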;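 note: peak minus trough fluorescence over baseline after final BAM8-22 challenge near maximal dose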
RGS4 inh: RGS4 inhibitors, primary screen, cell-based, HEK293 M3R inducible RGS4, calcium flux; Regulator of G-protein signaling 4 (Homo sapiens), P49798; Fluo-4 calcium flux; active compounds read high; triggered by carbachol at its EC20; B-score at 10 µM; actives 0.45% (n = 310,000);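 active = B-score, a plate-corrected calcium signal, over three deviations above library mean, with baseline fluorescence within five deviations of library mean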;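 note: RGS4 expression induced by doxycycline in cells with stable M3 receptor; B-score is computed from the integrated fluorescence ratio over baseline after carbachol; higher B-score means a larger calcium signal and so more RGS4 inhibition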
Target sequence (P49798 whole entry, looked up): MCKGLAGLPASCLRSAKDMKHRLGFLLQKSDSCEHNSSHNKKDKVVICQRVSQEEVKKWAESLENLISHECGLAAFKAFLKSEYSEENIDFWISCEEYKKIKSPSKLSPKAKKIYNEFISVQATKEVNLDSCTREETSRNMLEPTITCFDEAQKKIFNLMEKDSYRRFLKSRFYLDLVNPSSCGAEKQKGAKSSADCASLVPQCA
MrgX1 antag conf: MrgX1 receptor antagonists, duplicate retest, confirmation, HEK293 cells, Fluo-4 calcium flux; shares compounds with MrgX1 antag; BAM8-22 calcium flux; active compounds read low; remaining BAM8-22 calcium response % of control (active compounds read low), % at 10 µM; actives 19% (n = 2,300); AID 602420, 2012;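 active = remaining agonist calcium response no higher than 100% minus 3 SD of agonist-only control wells, with starting fluorescence near control levels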;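 note: agonist BAM8-22 given at a near maximal EC90 to ECmax level; peak minus minimum fluorescence divided by baseline after agonist addition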
HEK293 Ca flux: nonspecific calcium signal in parental HEK293, confirmation, counter-screen for MrgX1 antagonist project, parental HEK293 cells, Fluo-4 calcium flux. shares compounds with MrgX1 antag. Fluo-4 calcium fluorescence, FDSS. fluorescence ratio F(max-min)/F0 at 10 µM. actives 2% (n = 4,000);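 active = duplicate-averaged calcium fluorescence ratio at least three times the standard deviation of buffer wells, a nonspecific response in parental cells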
HEK293 Ca counter: calcium response in parental HEK293 cells, primary screen, counter-screen for MrgX1 allosteric activator project, cell-based, Fluo-4 calcium flux, duplicate. shares compounds with MrgX1 antag. Fluo-4 fluorescence ratio; active compounds read high. fluorescence ratio F(max-min)/F0 at 10 µM. actives 0.4% (n = 4,000). AID 624114, 2012;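 active = calcium fluorescence ratio, averaged over duplicates, at least 3 SD of the buffer-well ratio, meaning a nonspecific response in receptor-free cells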;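 note: untransfected parental HEK293 lacking MrgX1 used as counterscreen for MrgX1 allosteric activators; fluorescence change taken during the second addition on a kinetic imager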
HEK293 Ca cntr2: calcium response in parental HEK293 cells, primary screen, counter-screen for MrgX1 agonist project, cell-based, Fluo-4 calcium flux, duplicate, agonist mode; shares compounds with MrgX1 antag; Fluo-4 calcium fluorescence (FDSS); active compounds read high; fluorescence ratio F(max-min)/F0 at 10 µM; actives 8.7% (n = 4,000); AID 624115, 2012;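 active = calcium fluorescence ratio at least three times the spread of buffer wells, meaning a non-specific response in parental cells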
Hits are given with their value; i = inactive; nt = no result shown. A selection: hits, their analogues and other compounds. The true share with any hit is near 3.5%.

SMILES	MrgX1 allo act	MrgX1 agonist	RGS4 pot	MrgX1 antag	RGS4 inh	MrgX1 antag conf	HEK293 Ca flux	HEK293 Ca counter	HEK293 Ca cntr2
CN(C)CCNC(=O)c1sc2nc(-c3ccccc3)cc(C(F)(F)F)c2c1N	i	i	i	-7.7	i	i	i	i	i
O=C(Nc1ccon1)Nc1ccc(F)cc1F	i	i	i	i	i	nt	nt	nt	nt
COc1ccc(-c2oc3ncnc(NCCCN4CCOCC4)c3c2-c2ccc(OC)cc2)cc1	i	i	i	i	i	nt	nt	nt	nt
COCCC1CCCCN1C(=O)c1ccc(OC2CCN(C(C)=O)CC2)c(OC)c1 (stereo unspecified)	i	i	i	i	i	nt	nt	nt	nt
CC1=Nc2ccc3ccccc3c2C1(C)C	i	i	i	-5.8	i	i	i	i	i
CCn1c(SCC(=O)c2ccc3c(c2)OCCO3)nnc1C(C)C	i	i	nt	-4.65	nt	i	i	i	i
CC1Cc2cc(-c3csc(NC(=O)Cc4cccs4)n3)ccc2N1S(C)(=O)=O (stereo unspecified)	i	i	i	-4.8	i	50%	i	i	i
CCc1ccc(NC(=O)C2CC=CCC2C(=O)O)cc1 (stereo unspecified)	i	i	i	i	i	nt	nt	nt	nt
O=C(O)c1ccc(NC(=S)NC(=O)c2ccc(-c3ccccc3)cc2)cc1	i	i	i	-5.2	i	82.3%	i	i	i
Cc1cccc(C(=O)Nc2nnc(SCC(=O)Nc3ccc4c(c3)oc3ccccc34)s2)c1	i	i	i	-11	i	i	i	i	i
O=C1NN(c2ccc(F)cc2)C(=O)/C1=C\c1cnn(-c2ccccc2)c1	i	i	i	i	i	nt	nt	nt	nt
O=C(NCCC1CCCCN1S(=O)(=O)c1ccc(F)cc1)C(=O)NCCN1CCOCC1 (stereo unspecified)	i	i	i	i	i	nt	nt	nt	nt
Cc1ccc(NC(=O)COC(=O)Cc2ccsc2)cc1S(=O)(=O)N1CCOCC1	i	i	i	-5.43	i	i	i	i	i
CNC(=O)c1c(NC(=O)CCS(=O)(=O)c2ccc(Cl)cc2)sc2c1CCN(C(=O)OC)C2	i	i	i	i	i	nt	nt	nt	nt
CCc1ccc(OC(C)C(=O)Nc2ccc(S(=O)(=O)Nc3nccs3)cc2)cc1 (stereo unspecified)	i	i	i	-6.5	i	74%	i	i	46
CC(=O)c1sc2nc(-c3cccs3)cc(C(F)(F)F)c2c1N	i	i	i	-10	i	i	i	i	i
Cc1csc(NC(=O)c2nc3nc(C)cc(C)n3n2)n1	i	i	i	-5.4	i	i	i	i	i
COCCn1c(N/N=C(C)/C=C/c2ccccc2)nc2c1c(=O)[nH]c(=O)n2C	i	i	i	i	i	nt	nt	nt	nt
Cc1ccc(NC2=NCC(=O)N2CCc2ccccc2)cc1C	i	i	i	i	i	nt	nt	nt	nt
Cn1cnnc1SCC(=O)Nc1nc(-c2ccccc2)cs1	i	i	i	i	i	nt	nt	nt	nt
Cc1ccc(C)c(N2CC(O)(c3cccs3)[N+]3=C2CCCC3)c1 (stereo unspecified)	i	i	i	i	i	nt	nt	nt	nt
CN(C(=O)CSc1nnc(-c2ccccc2F)o1)c1ccccc1	i	i	i	i	i	nt	nt	nt	nt
COCCn1nnnc1CN1CCN(C(=O)c2ccco2)CC1	i	i	i	-6.28	i	i	i	i	i
CN(C)S(=O)(=O)c1ccc2c(c1)C(CC(=O)O)OC2=O (stereo unspecified)	i	i	i	-4.54	i	i	i	i	i
O=C(CSc1nnc(NC(=O)c2c(F)cccc2F)s1)NCc1ccc(F)cc1	i	i	i	i	i	nt	nt	nt	nt
SMILES	MrgX1 allo act	MrgX1 agonist	RGS4 pot	MrgX1 antag	RGS4 inh	MrgX1 antag conf	HEK293 Ca flux	HEK293 Ca counter	HEK293 Ca cntr2
CC(=O)Oc1ccc(-c2cc3ccc(OC(C)=O)cc3oc2=O)cc1	i	i	i	i	i	nt	nt	nt	nt
COc1cccc(C(=O)N2CCN(C(=O)c3cccc4ccccc34)CC2)c1OC	i	i	i	-4.9	i	85%	i	i	i
CCN(c1ccccc1)c1cc(C)nc2ncnn12	i	i	i	-6.58	i	i	i	i	i
CCOc1ccc(NC(=O)CC(Cc2cc(C)cc(C)c2)C(=O)O)cc1 (stereo unspecified)	i	i	i	i	i	nt	nt	nt	nt
COc1ccc(-c2csc(/C(C#N)=C\c3ccc(OC)c([N+](=O)[O-])c3)n2)cc1	i	i	i	i	i	nt	nt	nt	nt
Cc1ccc(S(=O)(=O)Cn2nnnc2C(C(C)C)N2CCN(Cc3ccco3)CC2)cc1 (stereo unspecified)	i	i	i	-5.7	i	i	i	i	i
O=C(Cc1c(F)cccc1Cl)Nc1ccon1	i	i	i	-6.5	i	i	i	i	i
CC(Oc1ccccc1Cl)c1nnc(N)s1 (stereo unspecified)	i	i	i	-7.82	i	i	i	i	i
O=C(Cn1nnc(-c2ccc(CN3CCOCC3)cc2)n1)N(c1ccccc1)c1ccccc1	i	i	i	-8.58	i	i	i	i	i
CC(C(=O)NC(C)(C)C)N(C(=O)CS(=O)CC(=O)Nc1ccc(F)cc1)c1ccccc1F (stereo unspecified)	i	i	i	i	i	nt	nt	nt	nt
COC(=O)[C@]1(CC(C)C)N[C@H](c2ccc(-c3cccc(Cl)c3)cc2)[C@@H]2C(=O)N(C)C(=O)[C@@H]21	i	i	i	i	i	nt	nt	nt	nt
COc1ccc(OC)c(N(C(=O)c2ccco2)C(C(=O)NC2CCCC2)c2cc(OC)c(OC)c(OC)c2)c1 (stereo unspecified)	i	i	i	i	i	nt	nt	nt	nt
COCCN1C(=O)C(=O)/C(=C(/O)c2ccc(C)cc2)C1c1ccccn1 (stereo unspecified)	i	i	i	-7.7	i	i	i	i	i
Cc1ccc(S(=O)(=O)c2cc3ccccc3oc2=O)cc1	i	i	i	i	i	nt	nt	nt	nt
COc1cc(F)ccc1S(=O)(=O)N1CCN(C23CC4CC(CC(C4)C2)C3)CC1	i	i	i	i	i	nt	nt	nt	nt
CCC(C)c1ccc(OCC(=O)O)cc1 (stereo unspecified)	i	i	i	-6.9	i	i	i	i	i
COc1ccccc1N1C(=NC(=O)CCC2CCCC2)SC2CS(=O)(=O)CC21 (stereo unspecified)	i	i	i	i	i	nt	nt	nt	nt
COc1ccc(C2C3=C(CCCC3=O)Nc3ccc4ncccc4c32)cc1OC (stereo unspecified)	i	i	i	-4.67	i	i	i	i	i
O=C(O)c1ccc(N2CCCCC2)cc1	i	i	i	-6.4	i	i	i	i	i
